Our source for the Activity values is ChEMBL document CHEMBL3588843, “Synthesis of C-5″ and C-6″-modified α-GalCer analogues as iNKT-cell agonists” (Bioorg Med Chem, 2015).

Assay [1] has as its system Mus musculus. Put plainly: In vivo activation of iNKT cells in C57BL/6 mouse assessed as stimulation of IL4 production in serum at 5 ug, ip after 4 hrs by ELISA. It counts as functional, organism-based. The gist of the method:
(§1)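 C57BL/6 mice, 5–12 weeks old, in-house bred or purchased. Glycolipid dissolved in PBS with DMSO, given intraperitoneally at 5 μg per mouse. Mice bled 4 h (IL-4) and 16 h (IFN-γ) after injection; cytokines measured in serum. At least 2 separate experiments, 5–8 mice per group per glycolipid.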
In general terms: An ELISA detects its analyte on a solid surface through an enzyme-linked reagent.

Assay [2] relates to Mus musculus. Nature of the assay: In vivo activation of iNKT cells in C57BL/6 mouse assessed as stimulation of IFNgamma production in serum at 5 ug, ip after 16 hrs by ELISA relative to alpha-GalCer. It counts as functional, organism-based. The method in brief:
as §1

Activity calls are given as the source filed them. The calls are words filed in the database; no cut-off is given here.

On to `CCCCCCCCCCCCCCCCCCCCCCCCCC(=O)N[C@@H](CO[C@H]1O[C@H](C(=O)NCc2cccc3ccccc23)[C@H](O)[C@H](O)[C@H]1O)[C@H](O)[C@H](O)CCCCCCCCCCCCCC`, for which the result in assay [1] and in assay [2] was inactive.
As to `CCCCCCCCCCCCCCCCCCCCCCCCCC(=O)N[C@@H](CO[C@H]1O[C@H](C(=O)NCc2ccccc2)[C@H](O)[C@H](O)[C@H]1O)[C@H](O)[C@H](O)CCCCCCCCCCCCCC`, the result in assay [1] and in assay [2] was inactive.
Take `CCCCCCCCCCCCCCCCCCCCCCCCCC(=O)N[C@@H](CO[C@H]1O[C@H](C(=O)NCc2ccsc2)[C@H](O)[C@H](O)[C@H]1O)[C@H](O)[C@H](O)CCCCCCCCCCCCCC`: the result in assay [1] was inactive. For the same compound, the outcome in assay [2] was Active.
In the case of `CCCCCCCCCCCCCCCCCCCCCCCCCC(=O)N[C@@H](CO[C@H]1O[C@H](COC(=O)Nc2cccc3ccccc23)[C@H](O)[C@H](O)[C@H]1O)[C@H](O)[C@H](O)CCCCCCCCCCCCCC`, the outcome in assay [1] and in assay [2] was Active.
Take `CCCCCCCCCCCCCCCCCCCCCCCCCC(=O)N[C@@H](CO[C@H]1O[C@H](COC(=O)Nc2ccc(Cl)cc2)[C@H](O)[C@H](O)[C@H]1O)[C@H](O)[C@H](O)CCCCCCCCCCCCCC`: the outcome in assay [1] and in assay [2] was Active.
For `CCCCCCCCCCCCCCCCCCCCCCCCCC(=O)N[C@@H](CO[C@H]1O[C@H](C(=O)Nc2ccccc2)[C@H](O)[C@H](O)[C@H]1O)[C@H](O)[C@H](O)CCCCCCCCCCCCCC`, the outcome in assay [1] was inactive. Further, in assay [2], the result was Active.
On the same counts, the results for `CCCCCCCCCCCCCCCCCCCCCCCCCC(=O)N[C@@H](CO[C@H]1O[C@H](C(=O)NCCc2ccccc2)[C@H](O)[C@H](O)[C@H]1O)[C@H](O)[C@H](O)CCCCCCCCCCCCCC` are “inactive” and “inactive”.
Turning to `CCCCCCCCCCCCCCCCCCCCCCCCCC(=O)N[C@@H](CO[C@H]1O[C@H](C(=O)NCc2ccc(Cl)c(Cl)c2)[C@H](O)[C@H](O)[C@H]1O)[C@H](O)[C@H](O)CCCCCCCCCCCCCC`, the result in assay [1] and in assay [2] was inactive.
In the case of `CCCCCCCCCCCCCCCCCCCCCCCCCC(=O)N[C@@H](CO[C@H]1O[C@H](COC(=O)Nc2ccncc2)[C@H](O)[C@H](O)[C@H]1O)[C@H](O)[C@H](O)CCCCCCCCCCCCCC`, the result in assay [1] and in assay [2] was Active.
Take `CCCCCCCCCCCCCCCCCCCCCCCCCC(=O)N[C@@H](CO[C@H]1O[C@H](C(=O)Nc2ccc(Cl)c(Cl)c2)[C@H](O)[C@H](O)[C@H]1O)[C@H](O)[C@H](O)CCCCCCCCCCCCCC`: the outcome in assay [1] and in assay [2] was inactive.
